pIC50: −log10 of the molar value. Where only a bound is given, the exact number is not on record here.

The nature of data set [1]: Volume of distribution in Sprague-Dawley rat at 2 mg/kg, iv. The note with it: in vivo. In kind it is ADME, organism-based. Details: dose 2 mg/kg, route intravenous. An outline of the steps:
(§1)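 Single intravenous dose of 2 mg/kg in Sprague-Dawley rats; AUC, half-life, clearance and Vd derived from the plasma profile; n = 3.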

A short description of data set [2]: AUC (0 to infinity) in Sprague-Dawley rat at 2 mg/kg, iv. In kind it is ADME, organism-based. Also noted: time infinity, dose 2 mg/kg, route intravenous. The note with it: plasma. An outline of the steps: as §1
Data set [3] relates to Rattus norvegicus. The experiment in a line: Inhibition of uric acid production in Sprague-Dawley rat at 10 mg/kg, po measured 1 hr post dose. In kind it is functional. An outline of the steps: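 Male SD rats (about 200 g) received potassium oxonate 300 mg/kg i.p. in 0.8% carboxymethylcellulose. One hour later, compound at 10 mg/kg in PEG400/ethanol (2:1) was given orally, and blood was sampled 1 h after dosing. Plasma uric acid was scaled with the normal group as 100% and the oxonate control as 0% inhibition. ANOVA with Dunnett's post-test was used.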

Data set [4] in a line: Clearance in Sprague-Dawley rat at 2 mg/kg, iv. The class given is ADME, organism-based. Details: dose 2 mg/kg, route intravenous. The note with it: in vivo. A digest of the protocol: as §1
Data set [5] is described as follows: Half life in Sprague-Dawley rat at 2 mg/kg, iv. The note with it: in vivo. Also noted: dose 2 mg/kg, route intravenous. The class given is ADME, organism-based. A digest of the protocol: as §1
The nature of data set [6]: Cmax in Sprague-Dawley rat at 10 mg/kg, po. In kind it is ADME, organism-based. Details: dose 10 mg/kg, route oral. The note with it: in vivo. An outline of the steps: (§2)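 Single oral dose of 10 mg/kg in Sprague-Dawley rats; plasma followed over 24 h; Cmax, Tmax, AUC, half-life and bioavailability derived from the plasma profile; n = 3.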
A short description of data set [7]: AUC (0 to last) in Sprague-Dawley rat at 2 mg/kg, iv. Also noted: dose 2 mg/kg, route intravenous, time 0 - last. As to conditions: plasma. In kind it is ADME, organism-based. An outline of the steps: as §1
Data set [8] in a line: Oral bioavailability in Sprague-Dawley rat at 10 mg/kg. As to conditions: in vivo. The class given is ADME, organism-based. An outline of the steps: as §2
The nature of data set [9]: Tmax in Sprague-Dawley rat at 10 mg/kg, po. In kind it is ADME, organism-based. Details: dose 10 mg/kg, route oral. The note with it: in vivo. A digest of the protocol:
as §2

A short description of data set [10]: Inhibition of butter milk Xanthine oxidase using xanthine as substrate preincubated for 3 mins by spectrophotometry. A digest of the protocol: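 Buttermilk xanthine oxidase at 0.05 U/mL in 50 mM phosphate buffer with test compound; reaction started with 200 µM xanthine stock. Uric acid formation read at 293 nm, with linear Vmax over 5 min taken as initial velocity. Inhibition was calculated against the uninhibited rate, and IC50 was taken as the concentration giving 50% inhibition.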

The nature of data set [11]: AUC (0 to last) in Sprague-Dawley rat at 10 mg/kg, po. The class given is ADME, organism-based. Also noted: time 0 - last, dose 10 mg/kg, route oral. As to conditions: plasma. A digest of the protocol:
as §2

The nature of data set [12]: Half life in Sprague-Dawley rat at 10 mg/kg, po. The class given is ADME, organism-based. Also noted: dose 10 mg/kg, route oral. As to conditions: in vivo. A digest of the protocol: as §2
Data set [13] is described as follows: Cytotoxicity against primary rat hepatocytes. The class given is cell-based, Hepatocyte.
Data set [14] in a line: AUC (0 to infinity) in Sprague-Dawley rat at 10 mg/kg, po. The class given is ADME, organism-based. Also noted: time infinity, dose 10 mg/kg, route oral. The note with it: plasma. A digest of the protocol:
as §2

Data set [15] can be described thus: Half life in rat liver microsomes. In kind it is ADME. For orientation: Liver microsomes are a subcellular fraction often used to study metabolism.
The test system of data set [16] is Plasma. The experiment in a line: Plasma concentration in Sprague-Dawley rat at 10 mg/kg, po. In kind it is ADME, organism-based. Details: dose 10 mg/kg, route oral. The note with it: in vivo. A digest of the protocol: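 Oral dose of 10 mg/kg in Sprague-Dawley rats; plasma concentration measured 1 h after administration.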

As a reminder, the Vd is a proportionality between amount in the body and measured concentration, not a real space. A low value points to confinement near the circulation. As usually defined, the AUC(0-inf) is total exposure, with the tail of the curve extrapolated. A low value points to less exposure. As usually defined, the inhibition in vivo is the share of the control response that was lost under treatment. The clearance is the rate of elimination divided by the concentration. A low value points to inefficient removal. As usually defined, the half-life is how long it takes for the measured level to halve. The low end stands for fast loss, the high end for slow loss. The Cmax is the maximum level reached in the sampled fluid or tissue. As usually defined, the AUC(0-t) is the area under the concentration-time curve up to a stated or last time point. A higher AUC(0-t) goes with more exposure. In general, bioavailability refers to dose-corrected exposure relative to a reference, in per cent. Usually Tmax stands for the time from dosing to the highest level. What is called pIC50 is −log10 of the IC50, conventionally taken in molar units. As a reminder, the CC50 is the concentration giving 50% cytotoxicity. `Cc1nc(-c2ccc3c(c2)c(C#N)cn3C(C)C)sc1C(=O)O` registered a Vd in data set [1] of 0.635 L/kg. In addition, the AUC(0-inf) was 12500 ng·h/mL in data set [2] and 52900 ng·h/mL in [14]. The same compound returned an inhibition in vivo at 10 mg/kg in [3] of 60%. In data set [4], this compound had a clearance of 2.69 mL/min/kg. Moreover, the half-life in data set [5] is 4.37 h; in [12], 7.95 h. The compound further had a Cmax in [6] of 3980 ng/mL. Also, the AUC(0-t) in data set [7] was found to be 12400 ng·h/mL; in data set [11] it was 47300 ng·h/mL. In data set [8], this compound gave a bioavailability of 84.3%. The Tmax in data set [9] amounted to 6 h. For the same compound, the negative-log IC50 (pIC50) in [10] was 8.46. In addition, it took 200000 nM to reach half-maximal cytotoxicity in data set [13] (CC50).
In data set [3], `Cc1nc(-c2ccc3c(c2)c(C#N)c(C)n3C(C)C)sc1C(=O)O` showed an inhibition in vivo at 10 mg/kg of 8.6%. The same compound gave a negative logarithm of the IC50 (pIC50) in [10] of 7.97.
The compound `Cc1nc(-c2ccc3c(c2)c(C#N)cn3CCNS(C)(=O)=O)sc1C(=O)O` returned an inhibition in vivo at 10 mg/kg in data set [3] of 0%. The same compound gave a pIC50 in data set [10] of 8.22.
In [10], `Cc1nc(-c2ccc3c(c2)c(Cl)cn3CC(C)C)sc1C(=O)O` gave a pIC50 of 8.24. The compound also yielded a half-life in data set [15] of 0.103 h.
The compound `Cc1nc(-c2ccc(OCC(C)C)c(C#N)c2)sc1C(=O)O` [FEBUXOSTAT] registered a Cmax in [6] of 16400 ng/mL. In data set [10], this compound gave a pIC50 of 8.51. For the same compound, the AUC(0-t) in data set [11] is 61500 ng·h/mL. This compound also came in with a half-life in data set [15] of 2.9 h.
The compound `Cc1nc(-c2ccc3c(c2)c(C#N)cn3CCS(C)(=O)=O)sc1C(=O)O` registered a Cp in data set [16] of less than 20 ng/mL. For the same compound, 10 mg/kg produced 0% inhibition in vivo in data set [3]. The pIC50 in [10] is 7.91.
`Cc1nc(-c2ccc3c(c2)c(C#N)cn3CC(C)C)sc1C(=O)O` showed a pIC50 in data set [10] of 8.26. In addition, the half-life in data set [15] stood at 1.76 h. The compound further displayed a CC50 in [13] of 82000 nM.
Regarding `Cc1nc(-c2ccc3c(c2)c(C#N)cn3Cc2ccc(F)cc2F)sc1C(=O)O`, in [3], testing at 10 mg/kg gave an inhibition in vivo of 16%. In data set [10], this compound showed a pIC50 of 8.07.
In data set [10], `Cc1nc(-c2ccc3c(ccn3CC(C)C)c2)sc1C(=O)O` showed a pIC50 of 6.96. In data set [15], this compound showed a half-life of 0.458 h.
For the compound `CC(C)n1cc(C#N)c2cc(-c3ncc(C(=O)O)s3)ccc21`, in data set [6], the highest concentration (Cmax) amounted to 940 ng/mL. This compound showed a negative logarithm of the IC50 (pIC50) in data set [10] of 8.36. Also, the AUC(0-t) in data set [11] turned out to be 5390 ng·h/mL.
`CC(=O)NCCn1cc(C#N)c2cc(-c3nc(C)c(C(=O)O)s3)ccc21` came in with a Cp in [16] of less than 20 ng/mL. In addition, the inhibition in vivo at 10 mg/kg in data set [3] turned out to be 0%. This compound also gave a pIC50 in [10] of 8.25.
`Cc1nc(-c2ccc3c(c2)c(Cl)cn3C(C)C)sc1C(=O)O` gave a negative-log IC50 (pIC50) in data set [10] of 8.14. In data set [15], this compound displayed a half-life of 1.6 h.
In [10], `COc1nc(-c2ccc3c(c2)c(C#N)cn3C(C)C)sc1C(=O)O` showed a pIC50 of 7.05.
For the compound `COCC(C)n1cc(C#N)c2cc(-c3nc(C)c(C(=O)O)s3)ccc21` (configuration not stated), the inhibition in vivo at 10 mg/kg in data set [3] came to 14.1%. This compound also gave a pIC50 in [10] of 8.05.
In the case of `Cc1nc(-c2ccc3c(c2)c([N+](=O)[O-])cn3C(C)C)sc1C(=O)O`, the pIC50 in data set [10] was 8.38. In data set [15], this compound showed a half-life of 1.32 h.
In data set [3], `Cc1nc(-c2ccc3c(c2)c(C#N)cn3Cc2ccccc2)sc1C(=O)O` showed an inhibition in vivo at 10 mg/kg of 10%. In data set [10], this compound had a pIC50 of 8.41.
In data set [10], `CC(C)n1cc(C#N)c2cc(-c3nc(C(F)(F)F)c(C(=O)O)s3)ccc21` had a pIC50 of 6.05.
In turn, `COCCn1cc([N+](=O)[O-])c2cc(-c3nc(C)c(C(=O)O)s3)ccc21` showed a pIC50 in data set [10] of 7.92.
On to `Cc1nc(-c2ccc3c(c2)c(C#N)cn3C(C)CO)sc1C(=O)O` (configuration not stated), for which the inhibition in vivo at 10 mg/kg in [3] worked out at 8.5%. Further, the pIC50 in data set [10] was 8.52.
On to `Cc1nc(-c2ccc3c(c2)c(Cl)c(C)n3CC(C)C)sc1C(=O)O`, for which the pIC50 in data set [10] was 7.80. This compound gave a half-life in data set [15] of 0.11 h.
For `Cc1nc(-c2ccc3c(c2)c(C#N)cn3C(C)CF)sc1C(=O)O` (configuration not stated), the inhibition in vivo at 10 mg/kg in data set [3] stood at 22.3%. Moreover, the negative logarithm of the IC50 (pIC50) in data set [10] was 8.31.

(Values after ChEMBL document CHEMBL3399928, “Design and synthesis of novel 2-(indol-5-yl)thiazole derivatives as xanthine oxidase inhibitors” (Bioorg Med Chem Lett, 2015).)
